# From ChEMBL document CHEMBL4229525, “Anti-angiogenic and anticancer effects of baicalein derivatives based on transgenic zebrafish model” (Bioorg Med Chem, 2018)
# What was measured:
# A549 [1] = assay: Induction of apoptosis in human A549 cells assessed as live cells at 2.5 uM after 48 hrs by Annexin-V-FITC/propidium iodide staining based flow cytometry (reference value: 75.2%); assay type: functional
# How it was run: (§1)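 A549 cells were plated at 2 × 10⁵ per well and held at 37 °C, 5% CO₂ for 24 h before compound was added. After treatment, cells were stained with annexin V-FITC plus propidium iodide for 30 min at 25 °C. Quadrants were read by flow cytometry: Q3 early apoptotic, Q2 late apoptotic.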
# A549 [2] = assay: Induction of apoptosis in human A549 cells assessed as necrotic cells at 2.5 uM after 48 hrs by Annexin-V-FITC/propidium iodide staining based flow cytometry (reference value: 5.45%); assay type: functional; how it was run: as §1
# A549 [3] = assay: Induction of apoptosis in human A549 cells assessed as late apoptotic cells at 2.5 uM after 48 hrs by Annexin-V-FITC/propidium iodide staining based flow cytometry (reference value: 4.05%); assay type: functional; how it was run: as §1
# A549 [4] = assay: Induction of apoptosis in human A549 cells assessed as early apoptotic cells at 2.5 uM after 48 hrs by Annexin-V-FITC/propidium iodide staining based flow cytometry (reference value: 15.2%); assay type: functional; how it was run: as §1
# [5] = Toxicity index, ratio of MTC for 24 to 72 hrs post fertilized zebra fish embryo harboring fli1:EGFP to MEC for antiangiogenic activity in 24 to 72 hrs post fertilized zebra fish embryo harboring fli1:EGFP; assay type: organism-based, Danio rerio; conditions: fli1:EGFP transgenic, zebrafish, in vivo
# How it was run: (§2)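 Dechorionated Tg(fli1:EGFP) embryos at 24 hpf, 20 per group, were kept in 1 mL embryo water with compound at 28.5 °C for a further 48 h. Compound was tested at 1, 5, 10, 25, 50, 75, 100, 150 and 200 μM. At 72 hpf, embryos anaesthetised with 0.016% tricaine had their ISVs imaged by fluorescence microscopy, with SU5416 as positive control. Definitions used: LOEC is anti-angiogenic effect in most larvae; LOTC is lowest toxic concentration; LC100 is total embryo lethality. TI = LOTC/LOEC; AI = LC100/LOEC.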
# Danio rerio [6] = species: Danio rerio; assay: Antiangiogenic activity in 24 to 72 hrs post fertilized zebra fish embryo harboring fli1:EGFP after 48 hrs by fluorescence microscopic analysis; assay type: functional
# How it was run: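 Tg(fli1:EGFP) zebrafish: 20 dechorionated 24 hpf embryos per group in 1 mL embryo water with compound (1, 5, 10, 25, 50, 75, 100, 150, 200 μM), 28.5 °C for 48 h. Embryos anaesthetised in 0.016% tricaine; ISVs imaged by fluorescence microscopy at 72 hpf and scored for vessel defects and overall morphology. SU5416 positive control.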
# Danio rerio [7] = species: Danio rerio; assay: Toxicity in 24 to 72 hrs post fertilized zebra fish embryo harboring fli1:EGFP; assay type: organism-based; conditions: zebrafish, in vivo; how it was run: as §2
# [8] = Antiangiogenic index, ratio of LC100 for 24 to 72 hrs post fertilized zebra fish embryo harboring fli1:EGFP to MEC for antiangiogenic activity in 24 to 72 hrs post fertilized zebra fish embryo harboring fli1:EGFP; assay type: toxicity, organism-based, Danio rerio; conditions: fli1:EGFP transgenic, zebrafish, in vivo; how it was run: as §2
SMILES,Activity (A549 [1]),Activity (A549 [2]),Activity (A549 [3]),Activity (A549 [4]),selectivity ratio [5],MEC (Danio rerio [6]),LC100 (Danio rerio [7]),MTC (Danio rerio [7]),selectivity ratio [8]
O=C(O)c1cc(O)c(O)c(O)c1 [GALLIC ACID],39.5%,6.7%,20.2%,32.6%,–,–,–,–,–
O=c1cc(-c2ccccc2)oc2cc(O)c(OCCCCO)c(O)c12,–,–,–,–,2,5 µM,30 µM,10 µM,6
O=c1cc(-c2ccccc2)oc2cc(O)c(OCC(O)CO)c(O)c12 (centres undefined),–,–,–,–,1,50 µM,100 µM,50 µM,2
O=C(COc1c(O)cc2oc(-c3ccccc3)cc(=O)c2c1O)N1CCN(CCO)CC1,–,–,–,–,1,100 µM,> 200 µM,100 µM,> 2
O=c1cc(-c2ccccc2)oc2cc(OCCCO)c(O)c(O)c12,–,–,–,–,1,100 µM,> 200 µM,100 µM,> 2
O=C(COc1c(O)cc2oc(-c3ccccc3)cc(=O)c2c1O)N1CCC(O)CC1,–,–,–,–,1,50 µM,100 µM,50 µM,2
O=c1cc(-c2ccccc2)oc2cc(O)c(OCCCCCCO)c(O)c12,–,–,–,–,1,2.5 µM,10 µM,2.5 µM,4
